The text below walks through data of ChEMBL document CHEMBL1131019, “Minimal-size, constrained corticotropin-releasing factor agonists with i-(i+3) Glu-Lys and Lys-Glu bridges” (1998).

SMILES strings stand for the structures.

What all share (format): functional, Pituitary gland cell
Experiment [1] is filed under the species Rattus norvegicus. Briefly: Agonist activity by measuring release of ACTH by rat pituitary cells in culture relative to ovine Corticotropin-Releasing factor (CRF). A digest of the protocol: (§1)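 Male Sprague–Dawley rat anterior pituitary cells, collagenase-dissociated, plated at 0.16 × 10⁶ cells/well in 2% FBS medium. After 3 days, washed into 0.1% BSA medium, preincubated 1 h, washed again, then exposed to peptide for 3 h. Medium ACTH measured by radioimmunoassay.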

The species named for experiment [2] is Rattus norvegicus. Briefly: Percent in vito intrinsic activity (IA) was evaluated in pituitary cell culture assay. A digest of the protocol: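 ACTH release assay in cultured rat anterior pituitary cells from male Sprague–Dawley rats: 3-day culture, 1 h preincubation in 0.1% BSA medium, 3 h peptide exposure, ACTH in medium by radioimmunoassay. Intrinsic activity = ACTH released at maximal analogue dose divided by ACTH released at maximal CRF dose, ×100.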

Experiment [3] is filed under the species Rattus norvegicus. Kind of experiment: In vitro for agonist activity by measuring release of ACTH by rat pituitary cells in culture relative to human Corticotropin-Releasing factor (CRF). A digest of the protocol: as §1

Compound `CCCC[C@H](NC(=O)[C@H](CCC(=O)O)NC(=O)[C@H](CC(C)C)NC(=O)[C@@H](NC(=O)[C@H](CCC(=O)O)NC(=O)[C@H](CCCN=C(N)N)NC(=O)[C@H](CC(C)C)NC(=O)[C@@H]1CCCCNC(=O)CC[C@H](NC(=O)[C@H](CC(C)C)NC(=O)[C@H](CC(=O)O)NC(=O)[C@H](CC(C)C)NC(=O)[C@H](CO)NC(=O)[C@@H](NC(=O)[C@@H]2CCCN2C(=O)[C@@H]2CCCN2C(C)=O)[C@@H](C)CC)C(=O)N[C@H](Cc2ccccc2)C(=O)N[C@@H](Cc2c[nH]cn2)C(=O)N1)C(C)C)C(=O)N[C@@H](C)C(=O)N[C@@H](CCCN=C(N)N)C(=O)N[C@@H](C)C(=O)N[C@@H](CCC(=O)O)C(=O)N[C@@H](CCC(N)=O)C(=O)N[C@@H](CC(C)C)C(=O)N[C@@H](C)C(=O)N[C@@H](CCC(N)=O)C(=O)N[C@@H](CCC(N)=O)C(=O)N[C@@H](C)C(=O)N[C@@H](Cc1c[nH]cn1)C(=O)N[C@@H](CO)C(=O)N[C@@H](CC(N)=O)C(=O)N[C@@H](CCCN=C(N)N)C(=O)N[C@@H](CCCCN)C(=O)N[C@@H](CC(C)C)C(=O)N[C@@H](CCCC)C(=O)N[C@@H](CCC(=O)O)C(=O)N[C@H](C(=O)N[C@H](C(N)=O)[C@@H](C)CC)[C@@H](C)CC` came in with a Potency in experiment [1] of 1.4.
`CCCC[C@H](NC(=O)[C@H](CCCN=C(N)N)NC(=O)[C@H](CC(C)C)NC(=O)[C@H](CC(C)C)NC(=O)[C@H](CCC(=O)O)NC(=O)[C@H](CC(C)C)NC(=O)[C@H](CC(C)C)NC(=O)[C@H](CC(C)C)NC(=O)[C@H](CC(=O)O)NC(=O)[C@@H](NC(=O)[C@H](CO)NC(=O)[C@@H](NC(=O)[C@@H]1CCCN1C(=O)[C@@H]1CCCN1C(=O)CNC(=O)[C@H](CCC(=O)O)NC(=O)[C@@H]1CCCN1)[C@@H](C)CC)[C@@H](C)CC)C(=O)N[C@@H](CCCC)C(=O)N[C@H](C(=O)N[C@@H](CCC(=O)O)C(=O)N[C@H](C(=O)N[C@@H](CCC(=O)O)C(=O)N[C@@H](CCCCN)C(=O)N[C@@H](CCC(N)=O)C(=O)N[C@@H](CCC(=O)O)C(=O)N[C@@H](CCCCN)C(=O)N[C@@H](CCC(=O)O)C(=O)N[C@@H](CCCCN)C(=O)N1C(=O)[C@@H](C)NC(=O)[C@H](CCC(N)=O)NC(=O)[C@@H](N)CCC(=O)NCCCC[C@H]1C(=O)N[C@H](CC(N)=O)C(=O)N[C@H](CC(N)=O)C(=O)N[C@H](CCCN=C(N)N)C(=O)N[C@H](CC(C)C)C(=O)N[C@H](CC(C)C)C(=O)N[C@H](CC(C)C)C(=O)N[C@H](CC(=O)O)C(=O)N[C@@H](C(=O)N[C@@H](C(N)=O)[C@H](C)CC)[C@H](C)O)[C@@H](C)CC)[C@@H](C)CC` registered a Potency in experiment [1] of 5.73.
For `CCCC[C@H](NC(=O)[C@H](CCC(=O)O)NC(=O)[C@H](CC(C)C)NC(=O)[C@H](CCCC)NC(=O)[C@H](CCC(=O)O)NC(=O)[C@H](CCCN=C(N)N)NC(=O)[C@H](CC(C)C)NC(=O)[C@H](CC(C)C)NC(=O)[C@H](Cc1c[nH]cn1)NC(=O)[C@@H](Cc1ccccc1)NC(=O)[C@@H](NC(=O)[C@H](CC(C)C)NC(=O)[C@H](CC(=O)O)NC(=O)[C@H](CC(C)C)NC(C)=O)[C@@H](C)O)C(=O)N[C@@H](C)C(=O)N[C@@H](CCCCN)C(=O)N[C@@H](C)C(=O)N[C@@H](CCC(=O)O)C(=O)N[C@@H](CCC(N)=O)C(=O)N[C@@H](CCC(=O)O)C(=O)N[C@@H](C)C(=O)N[C@@H](CCC(=O)O)C(=O)N1C(=O)[C@H](C)NC(=O)[C@H](C)NC(=O)[C@@H](N)CCC(=O)NCCCC[C@H]1C(=O)N[C@@H](CC(N)=O)C(=O)N[C@@H](CCCN=C(N)N)C(=O)N[C@@H](CC(C)C)C(=O)N[C@@H](CC(C)C)C(=O)N[C@@H](CC(C)C)C(=O)N[C@@H](CCC(=O)O)C(=O)N[C@@H](CCC(=O)O)C(=O)N[C@@H](C)C(N)=O`, in experiment [2], the IA was 93%. Besides, the Potency in experiment [3] worked out at 0.073.
`CCCC[C@H](NC(=O)[C@H](CCC(=O)O)NC(=O)[C@H](CC(C)C)NC(=O)[C@@H](NC(=O)[C@H](CCC(=O)O)NC(=O)[C@H](CCCN=C(N)N)NC(=O)[C@H](CC(C)C)NC(=O)[C@@H]1CCC(=O)NCCCC[C@H](NC(=O)[C@H](CC(C)C)NC(=O)[C@H](CC(=O)O)NC(=O)[C@H](CC(C)C)NC(=O)[C@H](CO)NC(=O)[C@@H](NC(=O)[C@@H]2CCCN2C(=O)[C@@H]2CCCN2C(C)=O)[C@@H](C)CC)C(=O)N[C@H](Cc2ccccc2)C(=O)N[C@@H](Cc2c[nH]cn2)C(=O)N1)C(C)C)C(=O)N[C@@H](C)C(=O)N[C@@H](CCCN=C(N)N)C(=O)N[C@@H](C)C(=O)N[C@@H](CCC(=O)O)C(=O)N[C@@H](CCC(N)=O)C(=O)N[C@@H](CC(C)C)C(=O)N[C@@H](C)C(=O)N[C@@H](CCC(N)=O)C(=O)N[C@@H](CCC(N)=O)C(=O)N[C@@H](C)C(=O)N[C@@H](Cc1c[nH]cn1)C(=O)N[C@@H](CO)C(=O)N[C@@H](CC(N)=O)C(=O)N[C@@H](CCCN=C(N)N)C(=O)N[C@@H](CCCCN)C(=O)N[C@@H](CC(C)C)C(=O)N[C@@H](CCCC)C(=O)N[C@@H](CCC(=O)O)C(=O)N[C@H](C(=O)N[C@H](C(N)=O)[C@@H](C)CC)[C@@H](C)CC` returned a Potency in experiment [1] of 0.0004.
`CC[C@H](C)[C@H](NC(=O)[C@H](CO)NC(=O)[C@H](CC(C)C)NC(=O)[C@H](CO)NC(=O)[C@H]1CCCN1C(=O)[C@H](CC(N)=O)NC(=O)[C@@H](N)CC(=O)O)C(=O)N[C@@H](CC(=O)O)C(=O)N[C@@H](CC(C)C)C(=O)N[C@H](C(=O)N[C@@H](Cc1ccccc1)C(=O)N[C@@H](Cc1c[nH]cn1)C(=O)N[C@@H](CC(C)C)C(=O)N[C@@H](CC(C)C)C(=O)N[C@@H](CCCN=C(N)N)C(=O)N[C@H](C(=O)N[C@@H](CC(C)C)C(=O)N[C@@H](CC(C)C)C(=O)N[C@@H](CCC(=O)O)C(=O)N[C@@H](CC(C)C)C(=O)N[C@@H](C)C(=O)N[C@@H](CCCN=C(N)N)C(=O)N[C@H](C(=O)N[C@@H](CCC(N)=O)C(=O)N[C@@H](CO)C(=O)N[C@@H](CCC(N)=O)C(=O)N[C@@H](CCCN=C(N)N)C(=O)N[C@@H](CCC(=O)O)C(=O)N[C@@H](CCCN=C(N)N)C(=O)N[C@@H](C)C(=O)N[C@@H](CCC(=O)O)C(=O)N[C@@H](CCC(N)=O)C(=O)N[C@@H](CC(N)=O)C(=O)N[C@@H](CCCN=C(N)N)C(=O)N[C@H](C(=O)N[C@H](C(=O)N[C@@H](Cc1ccccc1)C(=O)N[C@@H](CC(=O)O)C(=O)N[C@@H](CO)C(=O)N[C@H](C(N)=O)C(C)C)[C@@H](C)CC)[C@@H](C)CC)[C@@H](C)O)[C@@H](C)O)[C@@H](C)O` (stereo in doubt; 37): the Potency in experiment [3] was determined as 2.9.
